Screening results deposited in PubChem BioAssay by several laboratories.
ARFGAP1 inhibitor = inhibitors of rat ARFGAP1; inhibition, % at 16.5 µM; 360,000 tested, 0.26% active; Q62848; Arfgap1-stimulated ARF1 GTP hydrolysis, GDP FP detection;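 active = inhibition above a per-plate limit, mean inhibition of low control wells plus 3 SD, cut at about 25% in these data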;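 also: 0% = DMSO wells with enzyme and 100% = wells lacking Arfgap1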
Target sequence (Q62848 1-136 limits assumed): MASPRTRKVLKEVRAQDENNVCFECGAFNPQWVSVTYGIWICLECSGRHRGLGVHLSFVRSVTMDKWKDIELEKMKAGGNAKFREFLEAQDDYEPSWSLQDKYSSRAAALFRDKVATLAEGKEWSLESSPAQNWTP
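Material – truncated rat Arfgap1 GAP domain · Buffer or medium – HEPES-based buffer, pH 7.5 · Reagent – human ARF1(Δ1-17)-GTP substrate · Dosing – 16.5 µM single point, 1.26% DMSO · Schedule – GTP hydrolysis reaction 2 h at 25 °C · Technique – GDP detection by fluorescence polarization · Benchmarks – No-Arfgap1 wells (100%) versus DMSO full-reaction wells (0%) · Repeats – single replicate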
ASAP1 GAP inh = inhibitors of human ASAP1 ArfGAP activity; ASAP1-stimulated ARF1 GTP hydrolysis, GDP FP detection; Q9ULH1; 360,000 tested, 0.19% active; inhibition, % at 16.5 µM; in the data active = inhibition above about 25%;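 also: 0% = vehicle with enzyme and substrate and 100% = no enzyme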
V-ATPase pHluor = alters yeast V-ATPase proton transport; S. cerevisiae, pHLuorin cytosolic pH fluorescence; response, % at 10 µM; 350,000 tested, 0.37% active; in the data active = response mostly above about 7.3%, no sharp cut-off; inactive = mostly below about 5.4%; also: actives read high
Exocytosis inh = lytic granule exocytosis inhibition. TALL-104 LAMP-1 surface exposure, flow cytometry; cells stimulated with thapsigargin and PMA. inhibition, % at 10 µM. 360,000 tested, 0.66% active. AID 651702;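 active = inhibition above about 55%, limit read from the data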
CendR NRP1 mod = modulators of CendR peptide binding to human neuropilin-1. O14786. FAM-RPARPAR peptide binding to NRP-1, fluorescence polarization. inhibition, % at 25 µM. 360,000 tested, 0.85% active;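 active = inhibition or corrected inhibition above about 18%, plus a signal ratio from 0.5 to 1.5, limit read from the data, passing the limit was not always enough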
ARFGAP1 confirm = confirmation of rat ARFGAP1 inhibitors | shares compounds with ARFGAP1 inhibitor | ARFGAP1-stimulated ARF1 GTP hydrolysis, GDP tracer FP | inhibition, % at 16.5 µM | 890 tested, 30% active;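 active = average inhibition over triplicates above the hit cutoff set in the earlier primary screen, cut at about 25% in these data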;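 also: 0% = Arfgap1 plus ARF1-GTP with DMSO and 100% = wells lacking Arfgap1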
Target sequence (Q62848 whole entry, looked up): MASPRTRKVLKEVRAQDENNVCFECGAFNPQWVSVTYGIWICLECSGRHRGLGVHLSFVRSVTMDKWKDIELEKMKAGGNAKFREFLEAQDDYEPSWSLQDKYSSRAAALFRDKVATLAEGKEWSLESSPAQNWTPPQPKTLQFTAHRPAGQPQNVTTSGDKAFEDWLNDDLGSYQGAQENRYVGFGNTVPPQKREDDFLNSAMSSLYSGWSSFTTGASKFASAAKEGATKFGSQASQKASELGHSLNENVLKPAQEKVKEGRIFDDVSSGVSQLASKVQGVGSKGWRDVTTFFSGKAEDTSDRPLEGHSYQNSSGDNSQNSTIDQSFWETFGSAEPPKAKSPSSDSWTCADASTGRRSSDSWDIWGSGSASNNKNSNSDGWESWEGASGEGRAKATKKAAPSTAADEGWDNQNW
* marks the source's active call; other numbers are inactive results; nt = no result given. Most compounds without a hit are left out; they make up all but 2.2% or so of the library.

SMILES | ARFGAP1 inhibitor | ASAP1 GAP inh | V-ATPase pHluor | Exocytosis inh | CendR NRP1 mod | ARFGAP1 confirm
CC1(C(=O)Nc2cccc(C(F)(F)F)c2)Cc2c(-c3cccc(C(F)(F)F)c3)ccnc2O1 (centres undefined) | 34* | 4 | nt | -2 | -8 | 11
CCc1nc2ccc(C(=O)Nc3cccc(OCC(=O)N(C)C)c3)cn2c1N(C)Cc1ccc(OC)cc1 | -1 | -5 | nt | 0 | -10 | nt
Cc1ccc(-c2cc(-c3ccccc3[N+](=O)[O-])[nH]n2)c(O)c1 | 41* | 12 | 2 | -2 | 7 | 7
S=C(NCc1ccncc1)Nc1cc(Cl)cc(Cl)c1 | 25* | 10 | -1 | -1 | -3 | 5
CC(C)(C)c1ccccc1NC(=O)CN1C(=O)NC2(CCCCCC2)C1=O | 2 | 10 | 4 | 0 | -8 | nt
O=C(Nc1ccc(Cl)cc1)OCc1cn(-c2ccc(Cl)cc2)nn1 | 68* | 78* | nt | -1 | -6 | 53*
Cc1cc(O)c(C(C)C)cc1C1(c2cc(C(C)C)c(O)cc2C)OC(=O)c2ccccc21 | 27* | 18 | -1 | 88* | -3 | 19
Cc1nc2ncccn2c1-c1csc(Nc2ccccc2)n1 | 3 | 14 | -1 | 0 | -24 | nt
COC(=O)[C@]12C[C@H](CC(=O)NCC3CCCCC3)C(=O)N(Cc3ccc4c(c3)OCO4)C1=C[C@H](C(C)(C)C)O[C@@H]2C | 6 | 4 | nt | nt | nt | nt
Cc1cc(N2CCN(C(=O)OC(C)(C)C)C[C@@H]2C)ccc1N1C[C@@H](C)O[C@@H](C)C1 | -2 | -2 | nt | nt | nt | nt
O=[S@]1Oc2ccccc2-c2ccccc21 | 2 | 9 | -3 | -4 | 13 | nt
CCCOc1ccc(C(=O)Nc2ccc(S(=O)(=O)N3C[C@@H]4C[C@@H](C3)c3cccc(=O)n3C4)cc2)cc1 | 25* | -14 | 1 | 0 | -16 | 3
COc1ccc(CCN2C(=O)NC(NC(=O)CC(C)C)(C(F)(F)F)C2=O)cc1OC (centres undefined) | 28* | -14 | 2 | 1 | 1 | -3
CC(Nc1nc(-c2ccc(F)cc2)cs1)c1nc2cc(Cl)c(Cl)cc2n1CCOCCO (centres undefined) | -3 | -3 | -3 | -11 | -7 | nt
COc1ccc(O)c(-c2cc(-c3ccccc3Cl)[nH]n2)c1 | 30* | 17 | -2 | 3 | -2 | 17
Cc1cc(=O)n(C2CCS(=O)(=O)C2)[nH]1 (centres undefined) | 29* | -1 | -2 | 5 | -1 | -8
O=C(COc1cccc(Cl)c1)NNC(=S)Nc1ccccc1 | 13 | -1 | -1 | -2 | 7 | nt
Cc1ccc[n+](C(C)C(=O)c2ccc(Cl)cc2)c1 (centres undefined) | 45* | 6 | 4 | -9 | 0 | -2
CCC(C)C(=O)Nc1nc(C)c(-c2csc(Nc3cc(Cl)ccc3OC)n2)s1 (centres undefined) | 31* | 10 | 2 | 6 | -21 | 10
C=CCN1C(=O)c2n[nH]c(C)c2C1c1ccc(C)cc1 (centres undefined) | -6 | 5 | nt | nt | nt | nt
COc1ccc(S(=O)(=O)NCC2CCC(C(=O)N3CCC4(CC3)OCCO4)CC2)cc1 (centres undefined) | 35* | 0 | 2 | -2 | -6 | -7
Nc1[nH]c(C(=O)c2ccccc2)c(-c2ccccc2C(F)(F)F)c1C(=O)NCCc1c[nH]c2ccccc12 | 25* | 3 | nt | 36 | -34 | 12
c1ccc(OCCn2cnc3ccccc32)cc1 | 7 | 8 | -4 | -1 | -17 | nt
CCOC(=O)NC(=O)CSc1ccc(S(=O)(=O)N(C)C2CCCCC2)cn1 | -3 | -2 | -4 | 6 | 14 | nt
Cc1cccc(N(C)S(=O)(=O)c2ccc3[nH]cc(C(=O)N4CCOCC4)c(=O)c3c2)c1 | 2 | 1 | 2 | -3 | -6 | nt
SMILES | ARFGAP1 inhibitor | ASAP1 GAP inh | V-ATPase pHluor | Exocytosis inh | CendR NRP1 mod | ARFGAP1 confirm
COc1ccccc1NS(=O)(=O)c1cc(NC(=O)c2cc(=O)[nH]c3ccccc23)ccc1N1CCOCC1 | 28* | 15 | -1 | -1 | -21 | 9
COc1ccc2oc(C(=O)OCC(=O)N3CC(C)OC(C)C3)c(C)c2c1 (centres undefined) | 25* | 11 | -3 | 0 | 12 | 13
Cc1ccc2nc(/C(C#N)=C\c3ccc(N4CCOCC4)o3)[nH]c2c1 | 10 | 7 | 3 | 1 | 133 | nt
COc1cccc(/C=C/c2nc3c(cnn3-c3ccccc3)c(=O)[nH]2)c1 | 28* | 17 | -5 | 0 | -11 | 5
COc1ccc(CN(C)C(=O)[C@@H](Cc2ccccc2)NC(=O)[C@H]2O[C@@H](n3ccc(N)nc3=O)[C@H](O)[C@@H]2O)cc1OC | -8 | 7 | nt | nt | nt | nt
CC(=NNC(=O)CCC(=O)Nc1ccccc1Cl)c1ccco1 | 12 | -4 | -5 | -3 | 13 | nt
CO/N=C/c1cccn1-c1nccc(OC)c1C#N | 31* | -1 | -1 | 0 | 16 | 4
CN(C(=O)C(C)(C)C)[C@H]1C[C@H]2c3[nH]c4ccccc4c3CCN2C(=O)[C@H]1CO | 96* | -10 | -1 | -3 | 7 | -3
COc1cccc2c1O/C(=N\O)C(C(=O)Nc1ccc(C)cc1)C2 (centres undefined) | -5 | 0 | 2 | -10 | -5 | nt
CC(=O)N1CCN(S(=O)(=O)c2ccc(C)cc2)C1C (centres undefined) | 30* | 9 | 0 | -7 | 8 | 2
CCN1C(=O)N(C)C(N(O)C(=O)NC)C1(C)C (centres undefined) | 26* | -7 | -3 | 1 | 7 | -6
CN(C(=O)[C@@H](Cc1ccccc1)NC(=O)[C@H]1O[C@@H](n2cnc3c(=O)[nH]c(N)nc32)[C@H](O)[C@@H]1O)C1CCCCC1 | -2 | -10 | nt | nt | nt | nt
COc1ccc(NC(=O)C(Cl)=C(Cl)Cl)cn1 | 9 | -11 | -1 | 0 | -3 | nt
COc1cc2c(cc1OC)-c1cc3ccc(OC)c(OC)c3c[n+]1CC2 | 9 | -5 | -4 | -12 | -7 | nt
CC(C)=CCC/C(C)=C/Cc1c(O)ccc(C(=O)/C=C/c2ccc(O)cc2)c1O | 28* | 20 | -3 | 9 | -1 | 26*
Cn1c(CC(=O)Nc2ccc(F)cc2)nnc1SCC(=O)Nc1nncs1 | 13 | 11 | 4 | 13 | 14 | nt
O=C(O)c1cc(S(=O)(=O)NCCOc2ccccc2)ccc1Cl | 4 | -18 | 3 | 0 | -5 | nt
Cc1nc2ccc(NC(=O)C3CCN(S(=O)(=O)c4cccs4)CC3)cc2s1 | 25* | 9 | -3 | -4 | 7 | 3
O=C(COC(=O)c1ccc(O)cc1)Nc1cc(S(=O)(=O)N2CCCCCC2)ccc1Cl | 26* | -3 | 4 | 6 | -8 | 1
COc1ccc(CCn2c(SCC(=O)Nc3cc(C)on3)nc3ccsc3c2=O)cc1OC | 37* | 13 | -1 | -3 | -9 | 35*
Cc1cc(C(=O)COC(=O)CNC(=O)c2ccc(Cl)c(Cl)c2)c(C)n1Cc1ccco1 | 3 | 4 | 4 | 20 | -2 | nt
